Reference: PubChem BioAssay AID504476 (NMMLSC, 2011)
pEC50: −log10 of the molar value. Calls of active or inactive are those of the source.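 How the source made its calls: active means toxic dose divided by the dose restoring drug killing exceeds 10, where toxic dose is under 15 µM; inactive means the rest.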

Test system: Jurkat/DNR + daunorubicin, trypan blue viability, 3 d
Experiment: chemoreversal in ABCB1-expressing Jurkat/DNR cells – cell-based, trypan blue viability, SAR set 2, SAR follow-up (AID 504476)
Conditions: for CC50: measured here: TD50 toxicity without chemotherapeutic
Method in brief: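 read-out = concentration halving cell viability | test system = Daunorubicin-resistant Jurkat/DNR cells | amount = 100,000 cells per mL | incubation = 3 days exposure | detection = trypan blue exclusion with light-microscopy cell counting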

SMILES | pEC50 | CC50 | EC50
COc1cccc(-c2cc3nc(-c4ccco4)cc(N4CCN(C(C)=O)CC4)n3n2)c1 | 6.49 | 49.3 µM | –
O=C(c1ccoc1)N1CCN(c2cc(-c3ccco3)nc3cc(-c4ccco4)nn23)CC1 | – | 1.93 µM | 0.19 µM (inactive)
O=C(c1ccoc1)N1CCCN(c2cc(-c3ccco3)nc3cc(-c4ccccc4)nn23)C1 | – | 12 µM | 0.35 µM (inactive)
O=C(c1ccoc1)N1CCN(c2cc(-c3ccoc3)nc3cc(-c4ccccc4)nn23)CC1 | – | 7.3 µM | 0.42 µM (inactive)
CC(=O)N1CCN(c2cc(-c3ccco3)nc3cc(-c4ccccc4)nn23)CC1 | – | 10.1 µM | 0.19 µM (inactive)
COc1ccc(-c2cc3nc(-c4ccco4)cc(N4CCN(C(=O)c5ccoc5)CC4)n3n2)cc1 | 5.24 | > 100 µM | –
COc1cccc(-c2cc(N3CCN(C(=O)c4ccoc4)CC3)n3nc(-c4ccccc4)cc3n2)c1 | – | 5.7 µM | 0.18 µM (inactive)
COc1ccccc1-c1cc(N2CCN(C(=O)c3ccoc3)CC2)n2nc(-c3ccccc3)cc2n1 | – | 3.7 µM | 0.17 µM (inactive)
Cc1ccc(-c2cc3nc(-c4ccco4)cc(N4CCN(Cc5ccoc5)CC4)n3n2)cc1 | – | 12.5 µM | 0.35 µM (inactive)
CC(=O)N1CCN(c2cc(-c3ccco3)nc3cc(-c4cccc(Cl)c4)nn23)CC1 | 7.10 | 17.6 µM | –
